# Data reported in ChEMBL document CHEMBL1671816, “Design and synthesis of oxymatrine analogues overcoming drug resistance in hepatitis B virus through targeting host heat stress cognate 70” (J Med Chem, 2011).
# How the values were obtained:
# HepG2 2.2.15 = experiment: Inhibition of Hsc70 mRNA expression in human HepG2(2.2.15) cells at 100 ug/ml after 24 hrs by RT-PCR analysis; assay type: functional; conditions: HepG2 2.2.15, 24 h
# In short: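 HepG2.2.15 cells seeded at 5 × 10^4 per well in Opti-MEM with 10% FBS, grown for one day, then exposed to compound at 100 μg/mL for 24 h. Total RNA isolated with TRIZOL. Hsc70 mRNA measured by real-time RT-PCR with GAPDH as the reference gene.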
# [1] = Cytotoxicity against human HepG2(2.2.15) cells after 9 days; assay type: cell-based; conditions: read-out: TC50
# In short: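 Cytotoxicity in HepG2.2.15 cells cultured for 9 days at 37 °C, seeded at 2 × 10^4 per well. TC50 is the concentration killing 50% of cells relative to untreated controls.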
# [2] = tested on: Hepatitis B virus (human); experiment: Antiviral activity against HBV in human HepG2(2.2.15) cells assessed as reduction of viral DNA level after 9 days by RT-PCR analysis; conditions: HepG2 2.2.15, 216 h
# Hepatitis B virus [3] = experiment: Antiviral activity against lamivudine-resistant HBV infected in human Huh7.5 cells assessed as reduction of viral replication at 37 ug/ml after 36 hrs; assay type: functional; conditions: Huh-7, 36 h, read-out: INH
# In short: (§1)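 Huh7.5 cells (2 × 10^5/well) were plated, incubated overnight, then transiently transfected for 24 h with pcDNA3.1 carrying wild-type or lamivudine-resistant HBV (rtL180M + rtM204V). After a PBS wash they got fresh medium with drug (0.16 μg/mL for line 6, 37 μg/mL for line 7) for 36 h. HBV DNA replicative intermediate was measured by real-time PCR; experiment run twice, mean and SD.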
# Mus musculus [4] = experiment: Acute toxicity in ICR mouse assessed as liver function at up to 750 mg/kg, po after 7 days; assay type: organism-based; design: dose 750 mg/kg, route oral; conditions: in vivo, 168 h
# In short: (§2)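 Male and female ICR mice (22.0 ± 1.0 g), 10 per group (5 male, 5 female), given a single oral dose of 0 (1% polysorbate-80 in saline), 250, 500 or 750 mg/kg. Survival and body weight were monitored for 7 days. Blood was then drawn for AST, ALT, BUN and CRE as liver and kidney function markers.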
# Mus musculus [5] = experiment: Acute toxicity in ICR mouse assessed as change in body weight at up to 750 mg/kg, po after 7 days; assay type: organism-based; design: dose 750 mg/kg, route oral; conditions: in vivo, 168 h; in short: as §2
# Mus musculus [6] = experiment: Acute toxicity in ICR mouse assessed as mortality at up to 750 mg/kg, po after 7 days; assay type: organism-based; design: dose 750 mg/kg, route oral; conditions: in vivo, 168 h; in short: as §2
# Hepatitis B virus [7] = experiment: Antiviral activity against wild type HBV infected in human Huh7.5 cells assessed as reduction of viral replication at 37 ug/ml after 36 hrs; assay type: functional; conditions: Huh-7, 36 h, read-out: INH
# In short: (§3)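 Huh7.5 cells (DMEM, 10% inactivated FBS, 1% pen-strep) plated at 2 × 10^5 per well, incubated overnight, then transiently transfected for 24 h with pcDNA3.1 carrying the full wild-type or lamivudine-resistant (rtL180M + rtM204V) HBV genome. After a PBS wash, treated in fresh medium for 36 h. Replicative-intermediate HBV DNA measured by real-time PCR. Run twice; mean and SD.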
# [8] = Acute toxicity in po dosed ICR mouse assessed as mortality after 7 days; assay type: organism-based; conditions: in vivo; in short: as §2
# Mus musculus [9] = experiment: Acute toxicity in ICR mouse assessed as kidney function at up to 750 mg/kg, po after 7 days; assay type: organism-based; design: dose 750 mg/kg, route oral; conditions: in vivo, 168 h; in short: as §2
# Hepatitis B virus [10] = experiment: Antiviral activity against wild type HBV infected in human Huh7.5 cells assessed as reduction of viral replication at 0.16 ug/ml after 36 hrs; assay type: functional; conditions: Huh-7, 36 h; in short: as §3
# Hepatitis B virus [11] = experiment: Antiviral activity against lamivudine-resistant HBV infected in human Huh7.5 cells assessed as reduction of viral replication at 0.16 ug/ml after 36 hrs; assay type: functional; conditions: Huh-7, 36 h; in short: as §1
SMILES,IC50 [2] [µM],inhibition at 100 µg/mL (HepG2 2.2.15) [%],CC50 at 216 h [1] [µM],other results
CCOC1CC(=O)N2C[C@@H]3CCCN4CCC[C@@H]([C@H]34)[C@H]2C1 (stereo not given in full),9.55,74.1,481,inhibition at 37 µg/mL (Hepatitis B virus [3]): 35%; Activity (Mus musculus [4]): Non-toxic; Activity (Mus musculus [5]): Non-toxic; Activity (Mus musculus [6]): Non-toxic; inhibition at 37 µg/mL (Hepatitis B virus [7]): 32%; LD50 at 168 h [8]: > 750 mg/kg; Activity (Mus musculus [9]): Non-toxic
COC1C[C@@H]2[C@H]3CCCN4CCC[C@@H](CN2C(=O)C1OC)[C@@H]34 (stereo not given in full),,39.3,,
O=C1C(OCc2ccccc2)C(OCc2ccccc2)C[C@@H]2[C@H]3CCCN4CCC[C@@H](CN12)[C@@H]34 (stereo not given in full),2.76,45.4,37,
CCOC(=O)OC1C[C@@H]2[C@H]3CCCN4CCC[C@@H](CN2C(=O)C1OC(=O)OCC)[C@@H]34 (stereo not given in full),,< 10,,
O=C(OC1C[C@@H]2[C@H]3CCCN4CCC[C@@H](CN2C(=O)C1OC(=O)c1ccc(F)c([N+](=O)[O-])c1)[C@@H]34)c1ccc(F)c([N+](=O)[O-])c1 (stereo not given in full),,30.8,,
CC(Cl)C(=O)OC1C[C@@H]2[C@H]3CCCN4CCC[C@@H](CN2C(=O)C1O)[C@@H]34.Cl (stereo not given in full),592,48.6,> 1000,
O=C(OC1C[C@@H]2[C@H]3CCCN4CCC[C@@H](CN2C(=O)C1O)[C@@H]34)c1ccc(F)c([N+](=O)[O-])c1 (stereo not given in full),,43.4,,
CCOC(=O)OC1C[C@@H]2[C@H]3CCCN4CCC[C@@H](CN2C(=O)C1O)[C@@H]34 (stereo not given in full),23.9,54.8,1000,
COC1=CC[C@@H]2[C@H]3CCCN4CCC[C@@H](CN2C1=O)[C@@H]34,,39.7,,
O=C1CC(O)C[C@@H]2[C@H]3CCCN4CCC[C@@H](CN12)[C@@H]34 (stereo not given in full) [13-HYDROXYMATRINE],,50.4,,
O=C(O)P(=O)(O)O [FOSCARNET],106,,> 1000,
Nc1ccn([C@@H]2CS[C@H](CO)O2)c(=O)n1 [LAMIVUDINE],,,,inhibition at 0.16 µg/mL (Hepatitis B virus [10]): 64%; inhibition at 0.16 µg/mL (Hepatitis B virus [11]): 28%
O=C1CCC[C@@H]2[C@H]3CCCN4CCC[C@@H](CN12)[C@@H]34 [MATRINE],,52.4,,
O=C1CCC[C@@H]2[C@H]3CCC[N+]4([O-])CCC[C@@H](CN12)[C@@H]34 (stereo not given in full) [OXYMATRINE],,55,,
O=C1C=CC[C@@H]2[C@H]3CCC[N+]4([O-])CCC[C@@H](CN12)[C@@H]34 (stereo not given in full) [OXYSOPHOCARPINE],,15.3,,
O=C1C=CC[C@@H]2[C@H]3CCCN4CCC[C@@H](CN12)[C@@H]34 [SOPHOCARPINE],,21.6,,

# More lines, main results first:
IC50 [2] [µM],SMILES,inhibition at 100 µg/mL (HepG2 2.2.15) [%],CC50 at 216 h [1] [µM],other results
121,COC1CC(=O)N2C[C@@H]3CCCN4CCC[C@@H]([C@H]34)[C@H]2C1 (stereo not given in full),48.6,1110,
14.4,O=C1CC(OCc2ccccc2)C[C@@H]2[C@H]3CCCN4CCC[C@@H](CN12)[C@@H]34 (stereo not given in full),24.7,136,
16.3,O=C(OC1CC(=O)N2C[C@@H]3CCCN4CCC[C@@H]([C@H]34)[C@H]2C1)c1ccccc1 (stereo not given in full),51,236,
54.5,O=C1CC(C[N+](=O)[O-])C[C@@H]2[C@H]3CCCN4CCC[C@@H](CN12)[C@@H]34 (stereo not given in full),35.8,> 1000,
168,CNC1CC(=O)N2C[C@@H]3CCCN4CCC[C@@H]([C@H]34)[C@H]2C1 (stereo not given in full),40.1,> 1000,
346,CC(=O)OC1C[C@@H]2[C@H]3CCCN4CCC[C@@H](CN2C(=O)C1O)[C@@H]34.Cl (stereo not given in full),37.1,> 1000,
14,Cl.O=C(CCl)OC1C[C@@H]2[C@H]3CCCN4CCC[C@@H](CN2C(=O)C1O)[C@@H]34 (stereo not given in full),88.2,1100,
42.6,Cl.O=C(OC1C[C@@H]2[C@H]3CCCN4CCC[C@@H](CN2C(=O)C1O)[C@@H]34)c1ccccc1 (stereo not given in full),34.5,136,
47.1,"O=C1C(O)C(O)C[C@@H]2[C@H]3CCCN4CCC[C@@H](CN12)[C@@H]34 (stereo not given in full) [13,14-DIHYDROXYMATRINE]",38.9,> 1000,
